29 compounds from ChEMBL document CHEMBL5104110, “Identification of 2-arylquinazolines with alkyl-polyamine motifs as potent antileishmanial agents: synthesis and biological evaluation studies” (RSC Med Chem, 2022) can be followed below.

The subject of series [1] is Leishmania donovani. As to the kind of experiment: Antileishmanial activity against Leishmania donovani assessed as inhibition of parasite growth incubated for 2 hrs by y [3H]thymidine incorporation assay. It is filed as functional, organism-based.
Series [2] is described as follows: Selectivity index, ratio of IC50 for cytotoxicity against PMA-differentiated THP-1 macrophages to IC50 for antileishmanial activity against log phase of wild type Leishmania donovani MHOM/80/IN/Dd8 promastigotes. The format is toxicity. To be noted: human; read-out: Ratio IC50.
The test system of series [3] is Leishmania donovani. As to the kind of experiment: Antileishmanial activity against log phase of wild type Leishmania donovani MHOM/80/IN/Dd8 promastigotes assessed as inhibition of cell growth incubated for 48 hrs by MTT assay. The format is functional, organism-based. The settings on record: MHOM/80/IN/Dd8, 48 h. Put shortly: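 L. donovani Dd8 promastigotes grown at 24 °C, pH 7.2, in HEPES-modified RPMI-1640 with 10% heat-inactivated FBS and antibiotics. 2 × 10^5 log-phase cells were exposed to 10–100 µM compound (10 mM DMSO stocks diluted in medium) for 48 h at 24 °C. MTT (400 µg/mL final) was added for 4 h at 37 °C, formazan dissolved in DMSO, and A540 read. IC50 was taken against untreated cells; mean ± SD of three independent experiments.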
(In general: Tetrazolium dyes change colour on reduction, which living cells bring about.)

Series [4] can be described thus: Cytotoxicity against human PMA-differentiated THP-1 macrophages assessed as inhibition of cell growth by MTT assay. The format is toxicity, cell-based, Macrophage. Put shortly: (§1)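 About 2 × 10^5 THP-1 monocytes were differentiated with 20 ng/mL PMA for 48 h at 37 °C, and non-adherent cells were washed off with serum-free medium. Adherent macrophages were exposed to 10, 20, 50 and 100 µM compound for 48 h at 37 °C in 5% CO2. Viability was read by MTT.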

Series [5] has as its system Leishmania donovani. The series is described as follows: Induction of ROS generation in wild type Leishmania donovani MHOM/80/IN/Dd8 promastigotes at 5 uM incubated for 24 hrs by MitoSOX red dye based fluorescence spectrophotometric analysis relative to control. It is filed as functional. Put shortly: (§2)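 Promastigotes at about 1 × 10^6/mL were treated at ~5 or ~10 µM for 3, 6, 24 and 48 h, with 0.2% DMSO as vehicle and antimycin A (10 µM) as positive control. Cells were washed twice in HBSS and stained with 5 µM MitoSOX red for 20 min at 25 °C. Fluorescence was read at 510/580 nm ex/em.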

Series [6] deals with Leishmania donovani. As to the kind of experiment: Induction of ROS generation in wild type Leishmania donovani MHOM/80/IN/Dd8 promastigotes at 5 to 10 uM incubated for 48 hrs by MitoSOX red dye based fluorescence spectrophotometric analysis. It is filed as functional, organism-based. The settings on record: dose 5-10 µM. Put shortly: as §2
Series [7] concerns Leishmania donovani. As to the kind of experiment: Induction of ROS generation in wild type Leishmania donovani MHOM/80/IN/Dd8 promastigotes at 10 uM incubated for 24 hrs by MitoSOX red dye based fluorescence spectrophotometric analysis. It is filed as functional. Put shortly: as §2
In series [8] the test system is Macrophage. As to the kind of experiment: Cytotoxicity against human PMA-differentiated THP-1 macrophages assessed as inhibition of cell growth measured upto 100 uM by MTT assay. It is filed as toxicity, cell-based. Put shortly: as §1
Series [9] concerns Leishmania donovani. The series is described as follows: Antileishmanial activity against amastigote stage of Leishmania donovani MHOM/SD/62/IS-CL2D assessed as inhibition of parasite growth incubated for 3 days by CellTiter 96 Aqueous Non-Radioactive Cell Proliferation Assay. The format is functional, organism-based. To be noted: 72 h.
Series [10] concerns Leishmania mexicana. As to the kind of experiment: Antileishmanial activity against Leishmania mexicana assessed as inhibition of parasite growth. The format is functional, organism-based.
The test system of series [11] is Leishmania braziliensis. The series is described as follows: Antileishmanial activity against Leishmania braziliensis assessed as inhibition of parasite growth. It is filed as functional, organism-based.
For series [12], the system named is Leishmania amazonensis. The series is described as follows: Antileishmanial activity against Leishmania amazonensis assessed as inhibition of parasite growth. The format is functional, organism-based.
Series [13] has as its system Leishmania donovani. The series is described as follows: Induction of ROS generation in wild type Leishmania donovani MHOM/80/IN/Dd8 promastigotes incubated for 24 hrs by MitoSOX red dye based fluorescence spectrophotometric analysis. The format is functional, organism-based. Put shortly: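 Promastigotes were grown at 24 °C in HEPES-modified RPMI-1640 with 10% heat-inactivated FBS, pH 7.2. About 1 × 10^6 parasites/ml were exposed to ~5 µM or ~10 µM test compound. Controls were untreated cells, antimycin A (10 µM) and 0.2% DMSO vehicle. Cells were washed twice in HBSS and stained with 5 µM MitoSOX red for 20 min at 25 °C. Fluorescence was read at ex 510/em 580 nm.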

In brackets after ≈: the same amount, converted by molar mass. Activity calls are given as the source filed them. No cut-off for these calls is given here. Where only a bound is given, the exact number is not on record here.

By IC50 is commonly meant the point on the concentration scale where inhibition reaches its midpoint. For the compound `C=CC(C)(C)c1cc(/C=C/C(=O)c2ccc(O)cc2)c(OC)cc1O` [LICOAGROCHACONE A], the IC50 in series [1] worked out at 4 µg/mL (≈ 11.8 µM).
Turning to `NCCNc1nc(-c2ccc(F)cc2)nc2ccccc12`, in series [2], the selectivity ratio was 2.56. In addition, the figures for the IC50 in series [3] and in series [4] were 25 µM and 64 µM, respectively.
Take `CN1CCN(CCCNc2nc(-c3ccc(Cl)cc3)nc3ccccc23)CC1`: the IC50 in [3] is 28.5 µM.
For `COc1ccc(-c2nc(NCCCN3CCOCC3)c3ccccc3n2)cc1`, the selectivity ratio in series [2] came to 2.24. The results for the IC50 in series [3] and in series [4] were 25 µM and 56 µM, respectively.
For `NCCCCNc1nc(-c2ccc(F)cc2)nc2ccccc12` the same measures were 1.96, 32.5 µM and 64 µM.
For `NCCNc1nc(-c2ccc(Cl)cc2)nc2ccccc12`, in that order: 2.3, 6.5 µM and 15 µM.
With `COc1ccc(-c2nc(NCCN(C)C)c3ccccc3n2)cc1`, the Activity in [5] worked out at 50%; in series [7] it was 82%. For the same compound, the selectivity ratio in [2] came out at 11. Besides, the IC50 is 5 µM in series [3] and 57 µM in series [4]. In addition, the result in [6] was Active.
As for `COc1cc(-c2nc(NCCCN3CCOCC3)c3ccccc3n2)cc(OC)c1OC`, the Activity entry in series [8] is reported as “Toxic”.
Consider `COc1cccc(-c2nc(NCCCN(C)C)c3ccccc3n2)c1`, for which the selectivity ratio in series [2] was determined as 6.72. Moreover, the IC50 in [3] amounted to 5.5 µM; in [4], 37 µM.
For `CN(C)CCNc1nc(-c2ccc(Cl)cc2)nc2ccccc12` the same measures were 8, 7.5 µM and 60 µM.
For `COc1ccc(-c2nc(NCCCN3CCN(C)CC3)c3ccccc3n2)cc1`, in that order: 7.28, 6.3 µM and 53 µM.
For `COc1cc(-c2nc(NCCN(C)C)c3ccccc3n2)cc(OC)c1OC`, in that order: 7.69, 6.5 µM and 50 µM.
For the compound `COc1ccc(-c2nc(NCCCN3CCOCC3)c3ccccc3n2)cc1O`, in [2], the selectivity ratio is 1.76. Further, the IC50 in series [3] was found to be 19 µM; in [4], 33.5 µM.
Turning to `CN(C)CCNc1nc(-c2ccc(O)cc2)nc2ccccc12`, the selectivity ratio in series [2] worked out at 9.27. Further, the IC50 in series [3] turned out to be 5.5 µM; in series [4], 51 µM.
Consider `Oc1ccc(-c2nc(NCCCN3CCOCC3)c3ccccc3n2)cc1`, for which the selectivity ratio in [2] was found to be 1.42. Moreover, the IC50 in [3] turned out to be 50 µM; in [4], 71 µM.
For `CCCCCCCCCCCCCCCCOP(=O)([O-])OCC[N+](C)(C)C` [MILTEFOSINE] the same measures were 3.42, 10.5 µM and 36 µM.
With `O=C1c2cc(I)ccc2-n2c1nc1ncccc1c2=O`, the IC50 in series [9] was found to be 0.016 µg/mL (≈ 0.0427 µM).
With `CN(C)CCCNc1nc(-c2ccc(Cl)cc2)nc2ccccc12`, in series [2], the selectivity ratio came out at 9.53. The IC50 is 6.5 µM in series [3] and 62 µM in series [4].
For `CN(C)CCCNc1nc(-c2ccccc2)nc2ccccc12` the same measures were over 11.1, 9 µM and over 100 µM.
For `CN(C)CCCNc1nc(-c2ccc(O)cc2)nc2ccccc12`, in that order: 10, 6.5 µM and 65 µM.
On to `CN(C)CCCNc1nc(-c2ccc(F)cc2)nc2ccccc12`, for which the selectivity ratio in [2] turned out to be 4.84. Further, the values for the IC50 in series [3] and in [4] were 13 µM and 63 µM, respectively.
For `COc1cc(-c2nc(NCCCN(C)C)c3ccccc3n2)cc(OC)c1OC`, in that order: 2.06, 29.5 µM and 61 µM.
`CN1CCN(CCCNc2nc(-c3ccc(F)cc3)nc3ccccc23)CC1`: the selectivity ratio in [2] stood at 5. Also, the IC50 in [3] came out at 8 µM; in series [4], 40 µM.
For `COc1ccc(-c2nc(NCCN(C)C)c3ccccc3n2)cc1O` the same measures were 3.46, 6.5 µM and 22.5 µM.
For `COc1cc(-c2nc(NCCCN3CCN(C)CC3)c3ccccc3n2)cc(OC)c1OC`, in that order: 0.6, 90 µM and 54 µM.
For `NCCCCNc1nc(-c2ccc(Cl)cc2)nc2ccccc12`, in that order: 1.08, 12 µM and 13 µM.
Take `COc1ccc(-c2nc(NCCCN(C)C)c3ccccc3n2)cc1`: the Activity in series [5] turned out to be 63%; in [7] it was 119%. Moreover, the selectivity ratio in series [2] is 13.5. Further, the values for the IC50 in series [3] and in [4] were 5 µM and 67.5 µM, respectively. The result in series [6] was Active.
Broadly, the EC50 is the concentration that produces a half-maximal response. As for `COc1cccc(-c2nc(O)c3ccccc3n2)c1`, the EC50 in [10] came to 5.29 µM; in series [11], 4.89 µM; in series [12], 9.14 µM.
Turning to `CCCCCC[C@H]1C(=O)O[C@H](C)[C@H](NC(=O)c2cccc(NC=O)c2O)C(=O)O[C@@H](C)[C@@H]1OC(=O)CC(C)C`, the result in series [13] was Active.
